Laboratory results: ChEMBL document CHEMBL3856229, “Hybrid Antibiotic Overcomes Resistance in P. aeruginosa by Enhancing Outer Membrane Penetration and Reducing Efflux” (J Med Chem, 2016)

What was measured:
Escherichia coli [1] = assay: Antibacterial activity against fluoroquinolone resistant Escherichia coli isolate ECMH01 harboring beta-lactamase NDM-1; format: functional
Pseudomonas aeruginosa [2] = assay: Antibacterial activity against multidrug-resistant/tobramycin-susceptible Pseudomonas aeruginosa isolate 108590; format: functional
Pseudomonas aeruginosa [3] = assay: Antibacterial activity against pandrug-resistant Pseudomonas aeruginosa isolate 91433; format: functional
Escherichia coli [4] = assay: Antibacterial activity against gentamicin-resistant Escherichia coli isolate CAN-ICU 61714 after 24 hrs by microtitre broth dilution method; format: functional; conditions: isolate CAN-ICU 61714, 24 h
[5] = Inhibition of Pseudomonas aeruginosa DNA gyrase A assessed as inhibition of DNA supercoiling using PBR322 DNA as substrate after 30 mins by SYBR Gold staining based agarose gel electrophoresis
Pseudomonas aeruginosa [6] = assay: Antibacterial activity against multidrug/extremely drug-resistant/pandrug-resistant Pseudomonas aeruginosa isolate PA259-96918 in presence of <= 4 ug/ml of moxifloxacin (reference value: 2 ug/ml); format: functional
Pseudomonas aeruginosa [7] = assay: Antimicrobial activity against Pseudomonas aeruginosa PAO200; format: functional
Method in brief: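 MIC (µg/mL) determined in PAO200, a PAO1-derived MexAB-OprM deletion strain used to assess efflux effects.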

Escherichia coli [8] = assay: Antibacterial activity against Escherichia coli ATCC 25922 after 24 hrs by microtitre broth dilution method; format: functional; conditions: ATCC 25922, 24 h
Escherichia coli [9] = assay: Antibacterial activity against fluoroquinolone resistant Escherichia coli isolate 92969 harboring beta-lactamase CTX-M-15/OXA-1; format: functional
Escherichia coli [10] = assay: Antibacterial activity against gentamicin/tobramycin/ciprofloxacin-resistant Escherichia coli isolate CANWARD-2011 97615 harboring AAC3-2A after 24 hrs by microtitre broth dilution method; format: functional; conditions: isolate CANWARD-2011 97615, 24 h
Pseudomonas aeruginosa [11] = assay: Antibacterial activity against Pseudomonas aeruginosa PAO1 assessed as fractional inhibitory concentration index after 18 hrs in presence of novobiocin by checkerboard method; format: functional
Method in brief: (§1)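 Checkerboard combinations of the hybrid with each partner antibiotic were tested against P. aeruginosa PAO1. Interaction is expressed as the fractional inhibitory concentration (FIC) index: ≤0.5 means synergy, 1–2 no interaction, ≥4 antagonism.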

Pseudomonas aeruginosa [12] = assay: Potentiation of moxifloxacin induced antibacterial activity against pandrug-resistant Pseudomonas aeruginosa isolate 91433 assessed as moxifloxacin MIC at <= […] ug/ml (reference value: 8 to […] ug/ml); format: functional
[13] = Inhibition of circular DNA translation in Escherichia coli S30 extract after 60 mins by luciferase reporter gene assay
Method in brief: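 Translation was run in an E. coli S30 extract with a luciferase read-out. Luminescence is expressed as a percentage of the no-antibiotic control, taken as 100%.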

Enterococcus faecium = assay: Antibacterial activity against Enterococcus faecium ATCC 27270 after 24 hrs by microtitre broth dilution method; format: functional; conditions: ATCC 27270, 24 h
[14] = test system: Stenotrophomonas maltophilia; assay: Antibacterial activity against Stenotrophomonas maltophilia isolate CAN-ICU 62584 after 24 hrs by microtitre broth dilution method; format: functional; conditions: isolate CAN-ICU 62584, 24 h
Pseudomonas aeruginosa [15] = assay: Antibacterial activity against extremely drug-resistant Pseudomonas aeruginosa isolate 104354 infected in Galleria mellonella assessed as larvae survival at 75 mg/kg administered as single dose measured after 96 hrs; format: functional; conditions: isolate 104354, 96 h
Method in brief: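 Galleria mellonella larvae were infected with 10^6 CFU of XDR P. aeruginosa #104354, resistant to all antipseudomonal classes except colistin. A single injected drug dose was given 2 h post-infection: 50 mg/kg with survival read at 24 h, or 75 mg/kg with survival read at 96 h. Controls were infected untreated larvae and PBS-injected larvae. Two independent experiments of 15 larvae each (n = 30).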

Escherichia coli [16] = assay: Antibacterial activity against fluoroquinolone resistant Escherichia coli isolate 91191 harboring beta-lactamase CTX-M-14/TEM-1; format: functional
Pseudomonas aeruginosa [17] = assay: Potentiation of ciprofloxacin induced antibacterial activity against pandrug-resistant Pseudomonas aeruginosa isolate 91433 assessed as ciprofloxacin MIC at <= […] ug/ml (reference value: 4 to 8 ug/ml); format: functional
Escherichia coli [18] = assay: Antibacterial activity against fluoroquinolone resistant Escherichia coli isolate 80083 harboring beta-lactamase CTX-M-15/OXA-1; format: functional
Pseudomonas aeruginosa [19] = assay: Antibacterial activity against pandrug-resistant Pseudomonas aeruginosa isolate 91433 in presence of <= 4 ug/ml of ciprofloxacin (reference value: 8 ug/ml); format: functional
Pseudomonas aeruginosa [20] = assay: Antibacterial activity against Pseudomonas aeruginosa PAO1 assessed as outer membrane permeabilization by measuring increase in 1-N-phenylnaphthylamine measured […] for 4.5 mins by fluorescence assay; format: functional
Method in brief: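 PAO1 cells received NPN, then the test agent at 50, 32, 16 or 8 µg/mL, added at 120 s. Colistin at 5 µg/mL was the positive control. Uptake was followed as NPN fluorescence. The assay was run in triplicate, and each point is the mean of three determinations ± SEM.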

Pseudomonas aeruginosa [21] = assay: Potentiation of ciprofloxacin induced antibacterial activity against multidrug/extremely drug-resistant Pseudomonas aeruginosa isolate PA260-97103 assessed as ciprofloxacin MIC at <= […] ug/ml (reference value: […] to […] ug/ml); format: functional
Pseudomonas aeruginosa [22] = assay: Antibacterial activity against multidrug/extremely drug-resistant Pseudomonas aeruginosa isolate PA262-101856 in presence of <= 4 ug/ml of moxifloxacin (reference value: 4 ug/ml); format: functional
Escherichia coli [23] = assay: Antibacterial activity against fluoroquinolone resistant Escherichia coli isolate 95882 harboring beta-lactamase KPC-3/TEM-1; format: functional
Pseudomonas aeruginosa [24] = assay: Antibacterial activity against Pseudomonas aeruginosa PAO1; format: functional
Pseudomonas aeruginosa [25] = assay: Potentiation of moxifloxacin induced antibacterial activity against multidrug/extremely drug-resistant Pseudomonas aeruginosa isolate PA259-96918 assessed as moxifloxacin MIC at <= […] ug/ml (reference value: […] ug/ml); format: functional
Pseudomonas aeruginosa [26] = assay: Antibacterial activity against multidrug/extremely drug-resistant Pseudomonas aeruginosa isolate PA260-97103 in presence of <= 4 ug/ml of moxifloxacin (reference value: 1 ug/ml); format: functional
Pseudomonas aeruginosa [27] = assay: Antibacterial activity against multidrug/extremely drug-resistant/colistin-susceptible Pseudomonas aeruginosa isolate 100036; format: functional
Staphylococcus aureus = assay: Antibacterial activity against Staphylococcus aureus ATCC 29213 after 24 hrs by microtitre broth dilution method; format: functional; conditions: ATCC 29213, 24 h
Acinetobacter baumannii = assay: Antibacterial activity against fluoroquinolone resistant Acinetobacter baumannii isolate ABO30; format: functional
Pseudomonas aeruginosa [28] = assay: Antibacterial activity against multidrug/extremely drug-resistant Pseudomonas aeruginosa isolate PA259-96918 in presence of <= 4 ug/ml of ciprofloxacin (reference value: 2 ug/ml); format: functional
Pseudomonas aeruginosa [29] = assay: Antibacterial activity against multidrug-resistant/tobramycin-susceptible Pseudomonas aeruginosa isolate 86079; format: functional
Pseudomonas aeruginosa [30] = assay: Antibacterial activity against multidrug/extremely drug-resistant/colistin-susceptible Pseudomonas aeruginosa isolate 101885; format: functional
Pseudomonas aeruginosa [31] = assay: Antibacterial activity against multidrug-resistant/tobramycin-susceptible Pseudomonas aeruginosa isolate 83182; format: functional
Pseudomonas aeruginosa [32] = assay: Antibacterial activity against Pseudomonas aeruginosa PAO1 assessed as fractional inhibitory concentration index after 18 hrs in presence of tobramycin by checkerboard method; format: functional; method in brief: as §1
Pseudomonas aeruginosa [33] = assay: Antibacterial activity against pandrug-resistant Pseudomonas aeruginosa isolate 101243 in presence of <= 4 ug/ml of ciprofloxacin (reference value: 8 ug/ml); format: functional

With `COc1c(N2C[C@@H]3CCCN(CCCCCCCCCCCCO[C@@H]4[C@@H](O[C@H]5O[C@H](CO)[C@@H](O)[C@H](N)[C@H]5O)[C@H](N)C[C@H](N)[C@H]4O[C@H]4O[C@H](CN)[C@@H](O)C[C@H]4N)[C@@H]3C2)c(F)cc2c(=O)c(C(=O)O)cn(C3CC3)c12.Cl.Cl.Cl.Cl.Cl` the MIC (Escherichia coli [1]) was ≥ 64 µg/mL, the MIC (Pseudomonas aeruginosa [2]) was 2 µg/mL and the MIC (Pseudomonas aeruginosa [3]) was 8 µg/mL. For the same compound, the MIC (Escherichia coli [4]) was 4 µg/mL, the IC50 [5] was 54.7 µM and the MIC (Pseudomonas aeruginosa [6]) was < 1 µg/mL. For the same compound, the MIC (Pseudomonas aeruginosa [7]) was 4 µg/mL, the MIC (Escherichia coli [8]) was 0.5 µg/mL and the MIC (Escherichia coli [9]) was ≥ 64 µg/mL. For the same compound, the MIC (Escherichia coli [10]) was 128 µg/mL, the “fractional inhibitory concentration index (FICI)” value (Pseudomonas aeruginosa [11]) was 0.12 and the MIC (Pseudomonas aeruginosa [12]) was 0.12 µg/mL. The IC50 [13] was 4.7 µM, the MIC (Enterococcus faecium) was 16 µg/mL and the MIC [14] was 32 µg/mL. The survival at 75 mg/kg (Pseudomonas aeruginosa [15]) was 20%, the MIC (Escherichia coli [16]) was ≥ 64 µg/mL and the MIC (Pseudomonas aeruginosa [17]) was 0.25 µg/mL. The MIC (Escherichia coli [18]) was ≥ 64 µg/mL, the MIC (Pseudomonas aeruginosa [19]) was < 1 µg/mL and the Activity (Pseudomonas aeruginosa [20]) was “Dose-dependent effect”. For the same compound, the MIC (Pseudomonas aeruginosa [21]) was 1 µg/mL, the MIC (Pseudomonas aeruginosa [22]) was < 1 µg/mL and the MIC (Escherichia coli [23]) was ≥ 64 µg/mL. The MIC (Pseudomonas aeruginosa [24]) was 4 µg/mL, the MIC (Pseudomonas aeruginosa [25]) was < 1 µg/mL and the MIC (Pseudomonas aeruginosa [26]) was 0.25 µg/mL. The MIC (Pseudomonas aeruginosa [27]) was 8 µg/mL, the MIC (Staphylococcus aureus) was 1 µg/mL and the MIC (Acinetobacter baumannii) was 8 to 64 µg/mL. For the same compound, the MIC (Pseudomonas aeruginosa [28]) was < 0.5 µg/mL, the MIC (Pseudomonas aeruginosa [29]) was 4 µg/mL and the MIC (Pseudomonas aeruginosa [30]) was 8 µg/mL. The MIC (Pseudomonas aeruginosa [31]) was 8 µg/mL, the “fractional inhibitory concentration index (FICI)” value (Pseudomonas aeruginosa [32]) was >2 and the MIC (Pseudomonas aeruginosa [33]) was < 1 µg/mL.
